Tests used:
Integrin alpha-V/beta-6 = Integrin alpha-V/beta-6 (Homo sapiens, UniProt P06756+P18564); assay: Inhibition of recombinant human integrin alphaV (31 to 992 residues) beta6 (22 to 707 residues) expressed in CHO cells preincubated for 15 mins followed by Cy3B-RGD probe addition and measured after 2 hrs by fluorescence polarization assay
How it was run: (§1)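 Soluble purified human integrins from CHO cells, with 1 nM Cy3B-RGD probe, in 25 mM HEPES, 150 mM NaCl, 1 mM CHAPS, pH 7.4, at 20-22 °C. Final protein and cation: αvβ3 1 nM with 0.4 mM MgCl₂; αvβ5 4 nM with 0.1 mM MnCl₂; αvβ6 8 nM with MgCl₂; αvβ8 8 nM with MnCl₂. Read-out was polarization. pIC50 is mean ± SEM over test occasions.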

[1] = Inhibition of recombinant human integrin alphaV (31 to 992 residues) beta8 (43 to 684 residues) expressed in CHO cells preincubated for 15 mins followed by Cy3B-RGD probe addition and measured after 2 hrs by fluorescence polarization assay; how it was run: as §1
Integrin alpha-V/beta-3 = Integrin alpha-V/beta-3 (Homo sapiens, UniProt P05106+P06756); assay: Inhibition of recombinant human integrin alphaV (31 to 992 residues) beta3 (27 to 718 residues) expressed in CHO cells preincubated for 15 mins followed by Cy3B-RGD probe addition and measured after 2 hrs by fluorescence polarization assay; how it was run: as §1
[2] = Inhibition of recombinant human integrin alphaV (31 to 992 residues) beta5 (24 to 719 residues) expressed in CHO cells preincubated for 15 mins followed by Cy3B-RGD probe addition and measured after 2 hrs by fluorescence polarization assay; how it was run: as §1
[3] = Half life in CD rat at 1 mg/kg, iv and 1 mg/kg, po measured up to 24 hrs by LC-MS/MS analysis; assay type: ADME, organism-based; conditions: in vivo
How it was run: (§2)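 Two male CD rats per arm. IV: 1 mg/kg bolus via femoral vein in DMSO:PEG200:water (5:45:50). PO: 1 mg/kg by gavage in 0.5% methyl cellulose/0.2% Tween 80. Blood was taken by tail-vein cannula to 7 h and by venipuncture to 24 h. Plasma was extracted with acetonitrile plus internal standard, and drug measured by LC-MS/MS.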

[4] = Permeability of the compound in pH 7.4 phosphate buffer measured after 3 hrs by artificial membrane permeability assay based LC-MS analysis; assay type: ADME; conditions: PAMPA, read-out: permeability
How it was run: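 Bilayer of 1.8% egg phosphatidylcholine and 1% cholesterol in n-decane on filter inserts. Phosphate buffer was 50 mM Na₂HPO₄ with 0.5% hydroxypropyl-β-cyclodextrin, pH 7.4. Compound was added to the donor (bottom) well and incubated 3 h at room temperature. Donor and acceptor concentrations were measured by liquid chromatography.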

[5] = Oral bioavailability in CD rat at 1 mg/kg administered via gavage up to 24 hrs by LC-MS/MS analysis; assay type: ADME, organism-based; conditions: in vivo; how it was run: as §2
[6] = Volume of distribution at steady state in CD rat at 1 mg/kg, iv and 1 mg/kg, po measured up to 24 hrs by LC-MS/MS analysis; assay type: ADME, organism-based; conditions: in vivo, read-out: Vdss; how it was run: as §2
[7] = Clearance in CD rat at 1 mg/kg, iv and 1 mg/kg, po measured up to 24 hrs by LC-MS/MS analysis; assay type: ADME, organism-based; conditions: in vivo; how it was run: as §2

SMILES	IC50 (Integrin alpha-V/beta-6)	pIC50 [1]	IC50 (Integrin alpha-V/beta-3)	pIC50 [2]	half-life [3]	Papp at 3 h [4]	bioavailability [5]	Vd [6]	clearance [7]
O=C(O)C[C@@H](Nc1ccc(OCCc2ccc3c(n2)NCCC3)nn1)c1cccc(Cl)c1	794 nM	5.7	158 nM	7.9					
O=C(O)CC(Nc1ccc(OCCc2ccc3c(n2)NCCC3)nc1)c1cccc(Cl)c1 (racemic)	398 nM	6	12.6 nM	7.8					
O=C(O)CC(Nc1cnc(OCCc2ccc3c(n2)NCCC3)nc1)c1cccc(Cl)c1 (racemic)	631 nM	5.6	50.1 nM	7.3					
O=C(O)CC(Nc1cnc(OCCc2ccc3c(n2)NCCC3)nc1)c1ccc(Cl)cc1 (racemic)	251 nM	6.1	7.94 nM	8.2					
O=C(O)CC(Nc1ccc(OCCc2ccc3c(n2)NCCC3)cn1)c1cc(C2CC2)cc(C2CC2)c1 (racemic)	316 nM	6.9	126 nM	7					
O=C(O)CC(Nc1ccc(OCCc2ccc3c(n2)NCCC3)nc1)c1ccc(Cl)cc1 (racemic)	1000 nM	5.6	39.8 nM	7.3					
O=C(O)CC(Nc1ccc(OCCc2ccc3c(n2)NCCC3)cc1)c1cccc(F)c1 (racemic)	100 nM	6.4	2 nM	8.8					
O=C(O)CC(Nc1ncc(OCCc2ccc3c(n2)NCCC3)cn1)c1ccc(Cl)cc1 (racemic)	126 nM	7.2	1.26 nM	9					
O=C(O)CC(Nc1cnc(OCCc2ccc3c(n2)NCCC3)cn1)c1ccc(Cl)cc1 (racemic)	19500 nM	4.5	12600 nM	4.9					
O=C(O)CC(Nc1ccc(OCCc2ccc3c(n2)NCCC3)cn1)c1ccc(C(F)(F)F)cc1 (racemic)	79.4 nM	6.7	7.94 nM	8.1					
O=C(O)CC(Nc1ncc(OCCc2ccc3c(n2)NCCC3)cn1)c1cccc(Cl)c1 (racemic)	158 nM	6.6	5.01 nM	8.3					
O=C(O)CC(Nc1ccc(OCCc2ccc3c(n2)NCCC3)cn1)c1cccc(F)c1 (racemic)	79.4 nM	6.8	2.51 nM	8.4					
O=C(O)CC(Cc1ccc(OCCc2ccc3c(n2)NCCC3)cc1)c1ccccc1 (racemic)	1260 nM	5.8	2 nM	8.7					
O=C(O)CC(Nc1cnc(OCCc2ccc3c(n2)NCCC3)cn1)c1cccc(Cl)c1 (racemic)	12600 nM	4.9	5010 nM	5.3					

Compounds with a lower IC50 (Integrin alpha-V/beta-6), results first:

IC50 (Integrin alpha-V/beta-6)	pIC50 [1]	IC50 (Integrin alpha-V/beta-3)	pIC50 [2]	half-life [3]	Papp at 3 h [4]	bioavailability [5]	Vd [6]	clearance [7]	SMILES
6.31 nM	8.1	0.794 nM	8.9						O=C(O)C[C@H](Nc1ccc(OCCc2ccc3c(n2)NCCC3)nn1)c1cccc(Cl)c1
31.6 nM	6.9	3.16 nM	8.2						O=C(O)CC(Nc1ccc(OCCc2ccc3c(n2)NCCC3)cn1)c1ccc(CN2CCOCC2)cc1 (racemic)
12.6 nM	7.1	2 nM	8.5						O=C(O)CC(Nc1ccc(OCCc2ccc3c(n2)NCCC3)cn1)c1ccc(Oc2ccccc2)cc1 (racemic)
63.1 nM	7.2	3.98 nM	8.5						O=C(O)CC(Nc1ccc(OCCc2ccc3c(n2)NCCC3)cn1)c1cccc(CN2CCOCC2)c1 (racemic)
31.6 nM	7.2	5.01 nM	8.4						O=C(O)CC(Nc1ccc(OCCc2ccc3c(n2)NCCC3)cn1)c1cccc(Br)c1 (racemic)
20 nM	7.6	3.16 nM	8.5						O=C(O)CC(Nc1ccc(OCCc2ccc3c(n2)NCCC3)nn1)c1cccc(Cl)c1 (racemic)
50.1 nM	7.1	6.31 nM	8.2						O=C(O)CC(Nc1ccc(OCCc2ccc3c(n2)NCCC3)cn1)c1cccc(Cl)c1 (racemic)
25.1 nM	7.5	2 nM	8.5						O=C(O)CC(Nc1ccc(OCCc2ccc3c(n2)NCCC3)nn1)c1ccc(Cl)cc1 (racemic)
15.8 nM	7.4	3.98 nM	8.4	1.8 h	8 ×10⁻⁶ cm/s	98%	0.5 L/kg	8 mL/min/kg	O=C(O)CC(Nc1ccc(OCCc2ccc3c(n2)NCCC3)cn1)c1cccc(C2CC2)c1 (racemic)
39.8 nM	6.9	3.16 nM	8.4						O=C(O)CC(Nc1ccc(OCCc2ccc3c(n2)NCCC3)cn1)c1ccc(Cl)cc1 (racemic)
